Where a name gives a salt, the structure may show the parent alone. The source made the active and inactive calls. The rule behind the calls is not given here.
Assays:
A549 = assay: Antiproliferative activity against human A549 cells after 72 hrs by MTT assay; type: functional, cell-based; conditions: A549, 72 h
How it was run: (§1)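 Cells kept in Eagle's MEM with 10% fetal calf serum. 2500 cells per well were left to attach for 24 h at 37 °C under 5% CO2, then given varying concentrations for 72 h. Samples were dissolved in DMSO and diluted in medium (DMSO <0.1%). After 2 h with MTT, formazan was read at 550 nm. EC50 was taken from the mean of four wells.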

HeLa = assay: Antiproliferative activity against human HeLa cells after 72 hrs by MTT assay; type: functional, cell-based; how it was run: as §1
HT-1080 = assay: Antiproliferative activity against human HT1080 cells after 72 hrs by MTT assay; type: functional, cell-based; conditions: HT-1080, 72 h; how it was run: as §1
[1] = Antiproliferative activity against mouse B16-BL6 cells after 72 hrs by MTT assay; type: functional, cell-based; conditions: B16-BL6, 72 h; how it was run: as §1
[2] = Antiproliferative activity against mouse 26-L5 cells after 72 hrs by MTT assay; type: functional, cell-based
How it was run: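 Murine colon 26-L5 carcinoma cells kept in RPMI with 10% fetal calf serum. 2500 cells per well were left to attach for 24 h at 37 °C under 5% CO2, then exposed for 72 h to varying concentrations in medium, from a DMSO stock (<0.1% DMSO). MTT was added for 2 h and formazan read at 550 nm. EC50 was taken from the mean of four wells.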

[3] = DPPH radical scavenging activity after 30 mins; type: functional
How it was run: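 Samples in EtOH were vortexed with an equal volume of DPPH solution ([…] before mixing). Absorbance was read at 520 nm after 30 min.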

SMILES	EC50 (A549) [µM]	EC50 (HeLa) [µM]	EC50 (HT-1080) [µM]	EC50 [1] [µM]	EC50 [2] [µM]	Activity [3]
COc1cccc2c1C(=O)c1c(O)c3c(c(O)c1C2=O)C[C@@](O)(C(=O)CO)C[C@@H]3O[C@H]1C[C@H](N)[C@H](O)[C@H](C)O1 [DOXORUBICIN HYDROCHLORIDE]	0.04	0.02	0.02	0.11	0.02	
CC[C@H](C)C(=O)O[C@H]1C(=O)c2c(O)cc(O)cc2O[C@@H]1c1ccccc1	160	116	143	185	78.9	
O=c1cc(-c2ccccc2)oc2cc(O)cc(O)c12 [CHRYSIN]	233	111	94.9	74.4	109	
O=c1cc(-c2ccccc2)oc2cc(O)c(C/C=C/c3ccccc3)c(O)c12	> 270	> 270	> 270	> 270	> 270	
COc1ccc(/C=C/C(=O)O)cc1O [ISOFERULIC ACID]	> 515	> 515	> 515	> 515	> 515	
COc1cc(O)c2c(c1)O[C@H](c1ccccc1)CC2=O [PINOSTROBIN]	> 370	202	156	111	128	
COc1cc(O)c2c(=O)c(O)c(-c3ccccc3)oc2c1 [IZALPININ]	> 350	106	> 350	> 350	30.3	
COc1ccc(/C=C/C(=O)O)cc1OC [O,O'-DIMETHYLCAFFEIC ACID]	> 480	> 480	> 480	> 480	> 480	
O=C1C[C@@H](c2ccccc2)Oc2cc(O)cc(O)c21 [PINOCEMBRIN]	229	108	92.4	68	75.6	
O=c1[nH]cc(F)c(=O)[nH]1 [FLUOROURACIL]	3.61	0.23	1.38	1.23	0.31	
O=c1cc(-c2ccc(O)cc2)oc2cc(O)cc(O)c12 [APIGENIN]	101	92.7	36.6	31.6	25	
O=C(/C=C/c1ccc(O)c(O)c1)OCc1ccccc1 [BENZYL CAFFEATE]	35	2.33	9.74	9.78	1.01	Active
COc1cc(O)c2c(=O)cc(-c3ccccc3)oc2c1 [TECHTOCHRYSIN]	> 370	> 370	358	226	273	
O=C(/C=C/c1ccc(O)c(O)c1)OCCc1ccccc1 [CAFFEIC ACID PHENETHYL ESTER]	27.9	2.36	9.5	6.79	0.3	Active
O=c1c(O)c(-c2ccccc2)oc2cc(O)cc(O)c12 [GALANGIN]	93.6	79	35.7	26.8	19.2	
COc1cc(/C=C/C(=O)OCc2ccccc2)ccc1O [BENZYL FERULATE]	92.8	51.1	46.7	63.7	46.4	

Source: ChEMBL document CHEMBL1148135, “Constituents of Chinese propolis and their antiproliferative activities” (J Nat Prod, 2002)
